This is an account of results in ChEMBL document CHEMBL1121663, “(Acylaryloxy)acetic acid diuretics. 3. 2,3-Dihydro-5-acyl-2-benzofurancarboxylic acids, a new class of uricosuric diuretics” (1981).

Test [1] concerns Rattus norvegicus. In words: Natriuretic activity in rats at 81 mg/kg of dosage; mequiv of Na. The test is classed as functional. Summed up:
(§1)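 Rats housed three per metabolism cage received placebo vehicle or compound as a suspension in a final volume of 5.0 mL orally, with placebo groups run concurrently. Urine was collected over 0–5 h and analysed for Na+, K+ and Cl− by standard methods. Values are mequiv per cage, given as geometric means of three cages per dose level.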

Test [2] concerns Canis familiaris. Kind of test: Compound was tested for diuretic activity in dogs at 5 mg/kg dose after intravenous administration, activity is expressed as urine volume; 1/6. It counts as functional, Canis lupus familiaris.
Test [3] concerns Canis familiaris. In words: Compound was tested for diuretic activity in dogs at 5 mg/kg dose after intravenous administration measured as microequivalent of Na+/minute; 4/193 (Control/Drug treated). It counts as functional, Canis lupus familiaris, Urine.
The subject of test [4] is Rattus norvegicus. Kind of test: Natriuretic activity in rats at 9 mg/kg of dosage; mequiv of Na. It counts as functional. Summed up:
as §1

Test [5] concerns Rattus norvegicus. In words: Natriuretic activity in rats at 3 mg/kg of dosage; mequiv of Na. The test is classed as functional. Summed up:
as §1

The test system of test [6] is Rattus norvegicus. In words: Natriuretic activity in rats at 27 mg/kg of dosage; mequiv of Na. It counts as functional. Summed up:
as §1

Test [7] relates to Canis familiaris. In words: Compound was tested for diuretic activity in dogs at 5 mg/kg dose after intravenous administration measured as microequivalent of Na+/minute; 3/84 (Control/Drug treated). The test is classed as functional, Canis lupus familiaris, Urine.
Test [8] relates to Canis familiaris. In words: Compound was tested for diuretic activity in dogs at 5 mg/kg dose after intravenous administration, activity is expressed as urine volume; 0.4/2. The test is classed as functional, Canis lupus familiaris.
The test system of test [9] is Canis familiaris. In words: Compound was tested for diuretic activity in dogs at 5 mg/kg dose after oral administration measured as microequivalent of Na+/minute.
Test [10] relates to Canis familiaris. Kind of test: Diuretic activity in dogs following 5 mg/kg oral administration.
Test [11] relates to Canis familiaris. Kind of test: Compound was tested for diuretic activity in dogs at 5 mg/kg dose after intravenous administration measured as microequivalent of K+/minute. The test is classed as functional, Canis lupus familiaris, Urine. The conditions noted are these: in the assay text read “oral” for “intravenous”.
Test [12] relates to Canis familiaris. In words: Compound was tested for diuretic activity in dogs at 5 mg/kg dose after oral administration measured as microequivalent of K+/minute. The test is classed as functional, Canis lupus familiaris, Urine. The method in brief: (§2)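 Oral dog test: water loading (250 mL po, then 500 mL 1 h later). One hour later bladders were emptied by catheter and compound or placebo given in gelatin capsules. Dogs were kept in metabolism cages. Voided urine plus catheterized bladder urine was pooled at 5 h, and Na+, K+ and Cl- were measured by standard methods. Geometric means are reported.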

Test [13] has as its system Canis familiaris. Kind of test: Compound was tested for diuretic activity in dogs at 5 mg/kg dose after oral administration measured as microequivalent of Na+/minute. It counts as functional, Canis lupus familiaris, Urine. Summed up: as §2
In test [14] the test system is Canis familiaris. Kind of test: Compound was tested for diuretic activity in dogs at 5 mg/kg dose after intravenous administration measured as microequivalent of Cl-/minute. The note with it: in the assay text read “oral” for “intravenous”. The test is classed as functional, Canis lupus familiaris, Urine.
Test [15] concerns Canis familiaris. Kind of test: Compound was tested for diuretic activity in dogs at 5 mg/kg dose after oral administration measured as microequivalent of Cl-/minute. The test is classed as functional, Canis lupus familiaris, Urine. Summed up: as §2
In test [16] the test system is Canis familiaris. In words: Compound was tested for diuretic activity in dogs at 5 mg/kg dose after intravenous administration measured as microequivalent of Na+/minute; 12/166 (Control/Drug treated). It counts as functional, Canis lupus familiaris, Urine.
In test [17] the test system is Canis familiaris. Kind of test: Compound was tested for diuretic activity in dogs at 5 mg/kg dose after intravenous administration measured as microequivalent of Cl-/minute; 5/156 (Control/Drug treated). It counts as functional, Canis lupus familiaris, Urine. Summed up:
(§3)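 Intravenous dog clearance study. A priming iv injection of 1.5 mL/kg isoosmotic pH 7.4 phosphate buffer (20 mg PO4/kg) was given first. This was followed by infusion of 3 mL/min pH 7.4 buffer containing 4% mannitol (6.9 mg PO4/min) throughout the experiment. Urinary Na+, K+ and Cl- were measured by standard methods. Each value is the mean of the two highest consecutive 15-min collections.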

In another test the test system is Pan troglodytes. Kind of test: Compound was tested for natriuretic activity in chimpanzee at 5 mg/kg dose activity is measured as microequivalent of Na+/minute; muequiv of Na+/min. The test is classed as functional. The method in brief:
(§4)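 Inulin iv gave GFR; urate and inulin clearances and Na+, K+, Cl- excretion were measured by AutoAnalyzer. Controls were three 20-min periods; compound was given orally in aqueous solution via nasal catheter. Response was the mean of eight 15-20 min periods, reported as treatment minus control from single experiments.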

Test [18] concerns Canis familiaris. In words: Compound was tested for diuretic activity in dogs at 5 mg/kg dose after intravenous administration measured as microequivalent of K+/minute; 15/33 (Control/Drug treated). The test is classed as functional, Canis lupus familiaris, Urine. Summed up:
as §3

Test [19] relates to Canis familiaris. Kind of test: Compound was tested for diuretic activity in dogs at 5 mg/kg dose after intravenous administration measured as microequivalent of Na+/minute; 22/144 (Control/Drug treated). It counts as functional, Canis lupus familiaris, Urine.
The nature of test [20]: Compound was tested for natriuretic activity in chimpanzee at 5 mg/kg dose activity is measured as ratio of clearance of urate / […]; Curate/Cinulin. It counts as functional. The method in brief: as §4
Test [21] concerns Canis familiaris. In words: Compound was tested for diuretic activity in dogs at 5 mg/kg dose after intravenous administration measured as microequivalent of Cl-/minute; 9/132 (Control/Drug treated). It counts as functional, Canis lupus familiaris, Urine. Summed up: as §3
The subject of test [22] is Canis familiaris. Kind of test: Compound was tested for diuretic activity in dogs at 5 mg/kg dose after intravenous administration measured as microequivalent of Na+/minute; 11/118 (Control/Drug treated). It counts as functional, Canis lupus familiaris, Urine.
The subject of test [23] is Canis familiaris. In words: Compound was tested for diuretic activity in dogs at 5 mg/kg dose after intravenous administration measured as microequivalent of Cl-/minute; 43/54 (Control/Drug treated). The test is classed as functional, Canis lupus familiaris, Urine. Summed up:
as §3

Test [24] has as its system Canis familiaris. Kind of test: Compound was tested for diuretic activity in dogs at 5 mg/kg dose after intravenous administration measured as microequivalent of K+/minute; 6/35 (Control/Drug treated). The test is classed as functional, Canis lupus familiaris, Urine. The method in brief:
as §3

The test system of test [25] is Canis familiaris. In words: Compound was tested for diuretic activity in dogs at 5 mg/kg dose after intravenous administration, activity is expressed as urine volume.
Test [26] has as its system Canis familiaris. In words: Compound was tested for diuretic activity in dogs at 5 mg/kg dose after intravenous administration measured as microequivalent of Na+/minute; 46/767 (Control/Drug treated). The test is classed as functional, Canis lupus familiaris, Urine.
For test [27], the system named is Canis familiaris. Kind of test: Compound was tested for diuretic activity in dogs at 5 mg/kg dose after intravenous administration measured as microequivalent of K+/minute; 4/19 (Control/Drug treated). The test is classed as functional, Canis lupus familiaris, Urine. The method in brief:
as §3

SMILES strings stand for the structures.

On to `O=C(c1ccc2c(c1)CC(C(=O)O)O2)c1cccs1` (configuration not stated), for which the Oral activity came to 22 in the test on Rattus norvegicus [1], 4 in the test on Rattus norvegicus [4], 6 with Rattus norvegicus [5] and 7 with Rattus norvegicus [6]. Also, the Urine volume in the test on Canis familiaris [2] is 1 mL/min. Besides, the Na+ excretion with Canis familiaris [3] came out at 193 µequiv/min.
Turning to `CC(=O)c1cc2c(c(Cl)c1Cl)OC(C(=O)O)C2` (configuration not stated), the Oral activity with Canis familiaris [7] came to 3; with Rattus norvegicus [1], 161; in the test with Rattus norvegicus [4], 26; with Rattus norvegicus [5], 13; in the test on Rattus norvegicus [6], 76. In the test with Canis familiaris [8], the Urine volume came out at 0.4 mL/min.
On to `N=C(N)NC(=O)C1Cc2cc(C(=O)c3cccs3)c(Cl)c(Cl)c2O1` (configuration not stated), for which the Oral activity with Canis familiaris [9] came out at 4.9; in the test with Rattus norvegicus [1] it was 159; in the test on Canis familiaris [11] it was 1.2; with Canis familiaris [12], 1.2; with Canis familiaris [13], 4.9; in the test with Rattus norvegicus [4], 98. Also, the Oral activity is listed as 72 with Rattus norvegicus [5], 4.8 in the test with Canis familiaris [14], 143 with Rattus norvegicus [6] and 4.8 in the test on Canis familiaris [15]. This compound also returned a Urine volume with Canis familiaris [10] of 212 mL.
On to `NS(=O)(=O)c1cc2c(cc1Cl)NCNS2(=O)=O` [HYDROCHLOROTHIAZIDE], for which the Na+ excretion in the test on Canis familiaris [16] came to 166 µequiv/min. Besides, the Cl- excretion with Canis familiaris [17] was 156 µequiv/min. Further, the values for the Oral activity in the test with Pan troglodytes and in the test on Rattus norvegicus [4] were 144 and 112, respectively. Moreover, the K+ excretion with Canis familiaris [18] is 33 µequiv/min.
On to `O=C(O)COc1ccc(C(=O)c2cccs2)c(Cl)c1Cl`, for which the Urine volume in the test with Canis familiaris [10] was found to be 395 mL. In addition, the Oral activity turned out to be 56 in the test on Rattus norvegicus [1]; 318 in the test with Pan troglodytes; 1.8 in the test on Canis familiaris [12]; 3.3 in the test on Canis familiaris [13]; 15 in the test on Rattus norvegicus [4]; 7 in the test on Rattus norvegicus [5]. Moreover, the Oral activity was 43 in the test on Rattus norvegicus [6] and 5.4 with Canis familiaris [15]. The Na+ excretion in the test with Canis familiaris [19] came out at 144 µequiv/min. Besides, the Ratio in test [20] is given as 0.437. Moreover, the Cl- excretion in the test with Canis familiaris [21] amounted to 132 µequiv/min.
For `O=C(c1cccs1)c1cc2c(c(Cl)c1Cl)O[C@@H](C(=O)O)C2`, in the test on Canis familiaris [10], the Urine volume was 233 mL. For the same compound, the Na+ excretion with Canis familiaris [22] amounted to 118 µequiv/min. Moreover, the Oral activity in the test on Rattus norvegicus [1] came to 29; in the test on Pan troglodytes, 95; in the test with Canis familiaris [12] it was 2.5; in the test on Canis familiaris [13], 4.8; in the test with Rattus norvegicus [4], 38; in the test on Rattus norvegicus [5], 48. In addition, the Oral activity came to 41 with Rattus norvegicus [6] and 4.3 in the test on Canis familiaris [15]. Besides, the Ratio in test [20] stood at 0.454. In addition, the Cl- excretion in the test on Canis familiaris [23] amounted to 54 µequiv/min. Besides, the K+ excretion in the test on Canis familiaris [24] was 35 µequiv/min.
Regarding `NS(=O)(=O)c1cc(C(=O)O)c(NCc2ccco2)cc1Cl` [FUROSEMIDE], the Oral activity in the test with Rattus norvegicus [1] was 234; in the test on Pan troglodytes it was 1035; in the test with Rattus norvegicus [4], 7; with Rattus norvegicus [5], 6; with Rattus norvegicus [6], 125. Also, the Ratio in test [20] is listed as -0.02. The compound also had a Urine volume with Canis familiaris [25] of 700 mL.
Turning to `O=C(c1cnsn1)c1cc2c(c(Cl)c1Cl)OC(C(=O)O)C2` (configuration not stated), the Oral activity was found to be 284 in the test on Rattus norvegicus [1]; 88 with Pan troglodytes; 82 in the test with Rattus norvegicus [4]; 38 in the test on Rattus norvegicus [5]; 230 with Rattus norvegicus [6]. The Na+ excretion in the test on Canis familiaris [26] came out at 767 µequiv/min. Besides, the Ratio in test [20] is listed as 0.096.
As for `O=C(c1ccccc1)c1cc2c(c(Cl)c1Cl)OC(C(=O)O)C2` (configuration not stated), the K+ excretion in the test with Canis familiaris [27] was determined as 19 µequiv/min. Further, the Oral activity with Rattus norvegicus [1] came out at 119; in the test on Rattus norvegicus [4], 85; in the test on Rattus norvegicus [5], 59; in the test on Rattus norvegicus [6], 117.
